Results reported in ChEMBL document CHEMBL5329174, “Discovery of benzoxazole-thiazolidinone hybrids as promising antibacterial agents against Staphylococcus aureus and Enterococcus species” (RSC Med Chem, 2023).
Converted amounts (≈) assume the structure as drawn. Blank lines part the entries; values can stand above or below the compound they belong to.

Assays:
Pseudomonas aeruginosa = assay: Antibacterial activity against Pseudomonas aeruginosa ATCC 27853 assessed as reduction in bacterial growth; type: functional
Outline: (§1)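 CLSI broth microdilution in cation-supplemented Mueller–Hinton broth II; overnight starter cultures (37 °C, shaking, 18–24 h) adjusted by OD600 to ~10^6 CFU/mL. Compounds dosed from DMSO stocks (10 mg/mL stock) as two-fold dilutions, 64–0.5 mg/L. Plates held 37 °C, 18–24 h. MIC = lowest concentration without visible growth. Three independent runs, each in duplicate.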

Staphylococcus aureus [1] = assay: Antibacterial activity against Staphylococcus aureus ATCC 29213 assessed as reduction in bacterial growth; type: functional; outline: as §1
Escherichia coli = assay: Antibacterial activity against Escherichia coli ATCC 25922 assessed as reduction in bacterial growth; type: functional; outline: as §1
Klebsiella pneumoniae = assay: Antibacterial activity against Klebsiella pneumoniae BAA-1705 assessed as reduction in bacterial growth; type: functional; outline: as §1
Acinetobacter baumannii = assay: Antibacterial activity against Acinetobacter baumannii BAA-1605 assessed as reduction in bacterial growth; type: functional; outline: as §1
[2] = Cytotoxicity against african green monkey Vero cells assessed as reduction in cell viability incubated for 72 hrs by MTT assay; type: toxicity, cell-based; settings: chlorocebus sabaeus
Outline: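 Vero (ATCC CCL-81) cells seeded at ~10^3 per well, 37 °C, 5% CO2. After 24 h, compound added at 100–12.5 μg/mL for 72 h. MTT then given for 4 h at 37 °C, formazan dissolved in DMSO, absorbance read at 540 nm. CC50 taken as the concentration giving 50% viability loss; doxorubicin as positive control; triplicate.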

Staphylococcus aureus [3] = assay: Antibacterial activity against vancomycin-resistant Staphylococcus aureus VRS 1 assessed as reduction in bacterial growth; type: functional
Outline: (§2)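 CLSI broth microdilution in cation-supplemented Mueller–Hinton broth II. Starter cultures were grown overnight at 37 °C with shaking from a single MHA colony, then diluted by OD600 to ~10^6 CFU/mL. Compounds came from 10 mg/mL DMSO stocks and were tested two-fold from 64 to 0.5 mg/L. Plates were incubated 37 °C for 18–24 h. MIC was taken as the lowest concentration with no visible growth. Three independent runs, each in duplicate.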

Staphylococcus aureus [4] = assay: Antibacterial activity against methicilin-resistant Staphylococcus aureus NRS 193 assessed as reduction in bacterial growth; type: functional; outline: as §2
Staphylococcus aureus [5] = assay: Antibacterial activity against vancomycin-resistant Staphylococcus aureus VRS 4 assessed as reduction in bacterial growth; type: functional; outline: as §2
Staphylococcus aureus [6] = assay: Antibacterial activity against methicilin-resistant Staphylococcus aureus NRS 198 assessed as reduction in bacterial growth; type: functional; outline: as §2
Enterococcus faecium [7] = assay: Antibacterial activity against vancomycin-resistant Enterococcus faecium NR 31903 assessed as inhibition of bacterial growth
Staphylococcus aureus [8] = assay: Antibacterial activity against methicilin-resistant Staphylococcus aureus NRS 191 assessed as reduction in bacterial growth; type: functional; outline: as §2
Enterococcus faecalis [9] = assay: Antibacterial activity against vancomycin-susceptible Enterococcus faecalis NR 31885 assessed as inhibition of bacterial growth incubated for 18 to 24 hrs by broth microdilution assay; type: functional; settings: time 18-24 hrs; outline: as §1
Enterococcus faecium [10] = assay: Antibacterial activity against vancomycin-resistant Enterococcus faecium NR 31909 assessed as inhibition of bacterial growth
Staphylococcus aureus [11] = assay: Antibacterial activity against vancomycin-resistant Staphylococcus aureus VRS 12 assessed as reduction in bacterial growth; type: functional; outline: as §2
Enterococcus faecium [12] = assay: Antibacterial activity against vancomycin-resistant Enterococcus faecium NR 31912 assessed as inhibition of bacterial growth
Enterococcus faecalis [13] = assay: Antibacterial activity against vancomycin-susceptible Enterococcus faecalis NR 31887 assessed as inhibition of bacterial growth incubated for 18 to 24 hrs by broth microdilution assay; type: functional; settings: time 18-24 hrs; outline: as §1
Enterococcus faecalis [14] = assay: Antibacterial activity against vancomycin-susceptible Enterococcus faecalis NR 31886 assessed as inhibition of bacterial growth incubated for 18 to 24 hrs by broth microdilution assay; type: functional; settings: time 18-24 hrs; outline: as §1
Staphylococcus aureus [15] = assay: Antibacterial activity against methicilin-resistant Staphylococcus aureus NRS 186 assessed as reduction in bacterial growth; type: functional; outline: as §2
Staphylococcus aureus [16] = assay: Antibacterial activity against methicilin-resistant Staphylococcus aureus NRS 194 assessed as reduction in bacterial growth; type: functional; outline: as §2
Staphylococcus aureus [17] = assay: Antibacterial activity against methicilin-resistant Staphylococcus aureus NRS 192 assessed as reduction in bacterial growth; type: functional; outline: as §2
Enterococcus faecalis [18] = assay: Antibacterial activity against vancomycin-susceptible Enterococcus faecalis NR 31888 assessed as inhibition of bacterial growth incubated for 18 to 24 hrs by broth microdilution assay; type: functional; settings: time 18-24 hrs; outline: as §1
Staphylococcus aureus [19] = assay: Antibacterial activity against methicilin-resistant Staphylococcus aureus NRS 129 assessed as reduction in bacterial growth; type: functional; outline: as §2
Staphylococcus aureus [20] = assay: Antibacterial activity against methicilin-resistant Staphylococcus aureus NRS 100 assessed as reduction in bacterial growth; type: functional; outline: as §2
[21] = Selectivity index, ratio of CC50 for cytotoxicity against african green monkey Vero cells assessed as reduction in cell viability to MIC for antibacterial activity against Staphylococcus aureus ATCC 29213 assessed as reduction in bacterial growth; type: toxicity, cell-based; settings: read-out: Selectivity Index
Enterococcus faecalis [22] = assay: Antibacterial activity against vancomycin-susceptible Enterococcus faecalis NR 31884 assessed as inhibition of bacterial growth incubated for 18 to 24 hrs by broth microdilution assay; type: functional; settings: time 18-24 hrs; outline: as §1
Staphylococcus aureus [23] = assay: Antibacterial activity against methicilin-resistant Staphylococcus aureus NRS 119 assessed as reduction in bacterial growth; type: functional; outline: as §2

Compound: COc1cccc2c1C(=O)c1c(O)c3c(c(O)c1C2=O)C[C@@](O)(C(=O)CO)C[C@@H]3O[C@H]1C[C@H](N)[C@H](O)[C@H](C)O1 [DOXORUBICIN]
CC50 at 72 h [2]: 10 mg/L (≈ 18.4 µM)

Compound: O=C1N/C(=N\c2nc3ccccc3o2)S/C1=C\c1ccc(Cl)cc1
MIC (Pseudomonas aeruginosa): > 64 mg/L | MIC (Staphylococcus aureus [1]): 8 mg/L (≈ 22.5 µM) | MIC (Escherichia coli): > 64 mg/L | MIC (Klebsiella pneumoniae): > 64 mg/L | MIC (Acinetobacter baumannii): > 64 mg/L

Compound: O=C1N/C(=N\c2nc3ccccc3o2)S/C1=C\c1ccc([N+](=O)[O-])cc1
MIC (Pseudomonas aeruginosa): > 64 mg/L | MIC (Staphylococcus aureus [1]): > 64 mg/L | MIC (Escherichia coli): > 64 mg/L | MIC (Klebsiella pneumoniae): > 64 mg/L | MIC (Acinetobacter baumannii): > 64 mg/L

Compound: O=C1N/C(=N\c2nc3ccccc3o2)S/C1=C\c1ccc(O)cc1
MIC (Staphylococcus aureus [3]): 2 mg/L (≈ 5.93 µM) | MIC (Staphylococcus aureus [4]): 2 mg/L (≈ 5.93 µM) | MIC (Staphylococcus aureus [5]): 2 mg/L (≈ 5.93 µM) | MIC (Staphylococcus aureus [6]): 2 mg/L (≈ 5.93 µM) | MIC (Pseudomonas aeruginosa): > 64 mg/L | MIC (Enterococcus faecium [7]): 4 mg/L (≈ 11.9 µM) | MIC (Staphylococcus aureus [8]): 2 mg/L (≈ 5.93 µM) | MIC (Enterococcus faecalis [9]): 16 mg/L (≈ 47.4 µM) | MIC (Enterococcus faecium [10]): 0.25 mg/L (≈ 0.741 µM) | MIC (Staphylococcus aureus [1]): 2 mg/L (≈ 5.93 µM) | MIC (Staphylococcus aureus [11]): 2 mg/L (≈ 5.93 µM) | MIC (Enterococcus faecium [12]): 0.25 mg/L (≈ 0.741 µM) | MIC (Enterococcus faecalis [13]): 8 mg/L (≈ 23.7 µM) | MIC (Escherichia coli): > 64 mg/L | MIC (Enterococcus faecalis [14]): 16 mg/L (≈ 47.4 µM) | MIC (Klebsiella pneumoniae): > 64 mg/L | MIC (Staphylococcus aureus [15]): 1 mg/L (≈ 2.96 µM) | MIC (Staphylococcus aureus [16]): 2 mg/L (≈ 5.93 µM) | MIC (Staphylococcus aureus [17]): 2 mg/L (≈ 5.93 µM) | MIC (Enterococcus faecalis [18]): 16 mg/L (≈ 47.4 µM) | MIC (Staphylococcus aureus [19]): 2 mg/L (≈ 5.93 µM) | MIC (Staphylococcus aureus [20]): 1 mg/L (≈ 2.96 µM) | selectivity ratio [21]: > 20 | MIC (Enterococcus faecalis [22]): 16 mg/L (≈ 47.4 µM) | CC50 at 72 h [2]: > 40 mg/L | MIC (Acinetobacter baumannii): > 64 mg/L | MIC (Staphylococcus aureus [23]): 2 mg/L (≈ 5.93 µM)

Compound: COc1ccc(/C=C2\S/C(=N/c3nc4ccccc4o3)NC2=O)cc1
MIC (Pseudomonas aeruginosa): > 64 mg/L | MIC (Staphylococcus aureus [1]): > 64 mg/L | MIC (Escherichia coli): > 64 mg/L | MIC (Klebsiella pneumoniae): > 64 mg/L | MIC (Acinetobacter baumannii): > 64 mg/L

Compound: O=C1N/C(=N\c2nc3ccccc3o2)S/C1=C\c1ccccc1[N+](=O)[O-]
MIC (Pseudomonas aeruginosa): > 64 mg/L | MIC (Staphylococcus aureus [1]): 8 mg/L (≈ 21.8 µM) | MIC (Escherichia coli): > 64 mg/L | MIC (Klebsiella pneumoniae): > 64 mg/L | MIC (Acinetobacter baumannii): > 64 mg/L

Compound: C[C@H]1COc2c(N3CCN(C)CC3)c(F)cc3c(=O)c(C(=O)O)cn1c23 [LEVOFLOXACIN ANHYDROUS]
MIC (Staphylococcus aureus [3]): 64 mg/L (≈ 177 µM) | MIC (Staphylococcus aureus [4]): 32 mg/L (≈ 88.6 µM) | MIC (Staphylococcus aureus [5]): > 64 mg/L | MIC (Staphylococcus aureus [6]): 32 mg/L (≈ 88.6 µM) | MIC (Enterococcus faecium [7]): > 64 mg/L | MIC (Staphylococcus aureus [8]): 16 mg/L (≈ 44.3 µM) | MIC (Enterococcus faecalis [9]): 0.25 mg/L (≈ 0.692 µM) | MIC (Enterococcus faecium [10]): 64 mg/L (≈ 177 µM) | MIC (Staphylococcus aureus [1]): 0.125 mg/L (≈ 0.346 µM) | MIC (Staphylococcus aureus [11]): 32 mg/L (≈ 88.6 µM) | MIC (Enterococcus faecium [12]): 64 mg/L (≈ 177 µM) | MIC (Enterococcus faecalis [13]): 0.25 mg/L (≈ 0.692 µM) | MIC (Enterococcus faecalis [14]): 0.25 mg/L (≈ 0.692 µM) | MIC (Klebsiella pneumoniae): 64 mg/L (≈ 177 µM) | MIC (Staphylococcus aureus [15]): 8 mg/L (≈ 22.1 µM) | MIC (Staphylococcus aureus [16]): 0.125 mg/L (≈ 0.346 µM) | MIC (Staphylococcus aureus [17]): 8 mg/L (≈ 22.1 µM) | MIC (Enterococcus faecalis [18]): 0.25 mg/L (≈ 0.692 µM) | MIC (Staphylococcus aureus [19]): 0.25 mg/L (≈ 0.692 µM) | MIC (Staphylococcus aureus [20]): 0.25 mg/L (≈ 0.692 µM) | MIC (Enterococcus faecalis [22]): 0.25 mg/L (≈ 0.692 µM) | CC50 at 72 h [2]: > 100 mg/L | MIC (Staphylococcus aureus [23]): 16 mg/L (≈ 44.3 µM)

Compound: O=C1N/C(=N\c2nc3ccccc3o2)S/C1=C\c1cccc(Cl)c1
MIC (Pseudomonas aeruginosa): > 64 mg/L | MIC (Staphylococcus aureus [1]): 8 mg/L (≈ 22.5 µM) | MIC (Escherichia coli): > 64 mg/L | MIC (Klebsiella pneumoniae): > 64 mg/L | MIC (Acinetobacter baumannii): > 64 mg/L

Compound: O=C1N/C(=N\c2nc3ccccc3o2)S/C1=C\c1cccc(F)c1
MIC (Pseudomonas aeruginosa): > 64 mg/L | MIC (Staphylococcus aureus [1]): 8 mg/L (≈ 23.6 µM) | MIC (Escherichia coli): > 64 mg/L | MIC (Klebsiella pneumoniae): > 64 mg/L | MIC (Acinetobacter baumannii): > 64 mg/L

Continued, values first:

MIC (Pseudomonas aeruginosa): > 64 mg/L | MIC (Staphylococcus aureus [1]): 16 mg/L (≈ 47.1 µM) | MIC (Escherichia coli): > 64 mg/L | MIC (Klebsiella pneumoniae): > 64 mg/L | MIC (Acinetobacter baumannii): > 64 mg/L
Compound: O=C1N/C(=N\c2nc3ccccc3o2)S/C1=C\c1ccccc1F

MIC (Pseudomonas aeruginosa): > 64 mg/L | MIC (Staphylococcus aureus [1]): 16 mg/L (≈ 45 µM) | MIC (Escherichia coli): > 64 mg/L | MIC (Klebsiella pneumoniae): > 64 mg/L | MIC (Acinetobacter baumannii): > 64 mg/L
Compound: O=C1N/C(=N\c2nc3ccccc3o2)S/C1=C\c1ccccc1Cl

MIC (Pseudomonas aeruginosa): > 64 mg/L | MIC (Staphylococcus aureus [1]): > 64 mg/L | MIC (Escherichia coli): > 64 mg/L | MIC (Klebsiella pneumoniae): > 64 mg/L | MIC (Acinetobacter baumannii): > 64 mg/L
Compound: O=C1N/C(=N\c2nc3ccccc3o2)S/C1=C\c1cccc([N+](=O)[O-])c1

MIC (Pseudomonas aeruginosa): > 64 mg/L | MIC (Staphylococcus aureus [1]): > 64 mg/L | MIC (Escherichia coli): > 64 mg/L | MIC (Klebsiella pneumoniae): > 64 mg/L | MIC (Acinetobacter baumannii): > 64 mg/L
Compound: COc1cccc(/C=C2\S/C(=N/c3nc4ccccc4o3)NC2=O)c1
